Experimental data from different studies.
Protocols differ between the studies behind these lines.
CDK7: Cyclin-dependent kinase 7 (CDK7, Homo sapiens, UniProt P50613)
CDK7 with cyclin H: Cyclin-dependent kinase 7, with cyclin H (CDK7, Homo sapiens, UniProt P50613)

| SMILES | target | observed | action | method | concentration | endpoint | result |
| --- | --- | --- | --- | --- | --- | --- | --- |
| COc1cc(-c2cc(-c3ccc(N4CCNCC4)cc3)cnc2C)cc(OC)c1OC | CDK7 | enzyme activity | inhibitor |  | 0.1 µM | inhibition | 0% |
| CNC(=O)c1cc(Oc2ccc(NC(=O)Nc3ccc(Cl)c(C(F)(F)F)c3)cc2)ccn1 | CDK7 with cyclin H | enzyme activity | inhibitor |  | 10 µM | inhibition | -36% |
| COc1c2c(cc3oc(-c4ccccc4)cc(=O)c13)OCO2 | CDK7 with cyclin H | enzyme activity | inhibitor | ADP detection | 10 µM | inhibition | 94.4% |
| C[C@@H]1CN(c2cc(-c3n[nH]c4ccc(OC5(C)CC5)cc34)ncn2)C[C@H](C)O1 | CDK7 | cell-free assay |  | competition with immobilised ligand | 0.1 µM | remaining binding | 56% |
| CN1C(=N)N(C)/C(=C/c2c[nH]c3ccccc23)C1=O | CDK7 with cyclin H | enzyme activity | inhibitor | ADP detection | 10 µM | inhibition | 34.1% |
| CO[C@@H](C)c1c(Nc2ccc([C@@H](N(C)C(=O)C3CCS(=O)(=O)CC3)C(F)(F)F)cc2)cnc2cc(Cl)nn12 | CDK7 | cell-free assay |  | competition with immobilised ligand | 1 µM | remaining binding | 100% |
| CCCOc1ccc(OC)c(F)c1C(=O)c1ccc(C(=O)N[C@@H]2CNC[C@H]2NC(=O)c2ccc3[nH]ncc3c2)cc1 | CDK7 | enzyme activity | inhibitor |  | 10 µM | remaining activity | 13% |
| O=C1NC(=O)c2cc(Nc3ccc(F)cc3)c(Nc3ccc(F)cc3)cc21 | CDK7 with cyclin H | cell-free assay |  |  | 0.5 µM | remaining signal | 100% |
| CC(=O)Nc1c(C(C)=O)c(=O)n(C)c2nc(-c3ccc(Cl)cc3Cl)c(-c3ccc(Cl)cc3)cc12 | CDK7 | cell-free assay |  | competition with immobilised ligand | 1 µM | remaining binding | 100% |
| Cc1ccc(NC(=O)c2ccc(C)c(C(F)(F)F)c2)cc1C#Cc1nn(C2CCC(O)CC2)c2ncnc(N)c12 (centres unmarked) | CDK7 | cell-free assay |  |  | 10 µM | remaining signal | 103% |
| Cc1ccc(C(=O)Nc2ccc(CN3CCN(C)CC3)c(C(F)(F)F)c2)cc1C#Cc1cnc2cccnn12 | CDK7 | enzyme activity | inhibitor |  | 23.5 nM | remaining activity | 47% |
| Cc1ccc(Nc2nccc(N(C)c3ccc4c(C)n(C)nc4c3)n2)cc1S(N)(=O)=O | CDK7 with cyclin H | enzyme activity | inhibitor |  | 0.3 µM | inhibition | 8% |
| Cc1cc(NC(=O)c2cccc(S(F)(F)(F)(F)F)c2)cc(-n2ccn3nc(-c4cccnc4)cc23)c1 | CDK7 | cell-free assay |  | competition with immobilised ligand | 1 µM | remaining binding | 100% |
| O=C1C[C@@H](c2ccc(O)c(O[C@@H]3O[C@H](CO)[C@@H](O)[C@H](O)[C@H]3O)c2)Oc2cc(O[C@@H]3O[C@H](CO)[C@@H](O)[C@H](O)[C@H]3O)ccc21 | CDK7 with cyclin H | enzyme activity | inhibitor | ADP detection | 10 µM | inhibition | 36.6% |
| CNC(=O)Nc1ccc2c(c1)[C@@]1(CC2)OC(=O)N(CC(=O)N(Cc2ccc(F)cc2)[C@@H](C)C(F)(F)F)C1=O | CDK7 | cell-free assay |  | competition with immobilised ligand | 1 µM | remaining binding | 76% |
| C=C1CC[C@@H]2[C@](C)(CO)[C@H](O)CC[C@@]2(C)[C@@H]1CCC1=CCOC1=O | CDK7 with cyclin H | enzyme activity | inhibitor | ADP detection | 10 µM | inhibition | 22.8% |
| O=C1Nc2ccc(Cl)cc2C1=Cc1cc(Cl)c(O)c(Cl)c1 | CDK7 with cyclin H | cell-free assay |  |  | 0.5 µM | remaining signal | 96.7% |
| O=C(Nc1cnn(-c2csc(C(=O)NC3COC3)c2)c1)Nc1c(F)cccc1Cl | CDK7 with cyclin H | enzyme activity | inhibitor |  | 5 µM | remaining activity | 95.8% |
| C=C(C)[C@@H]1CC[C@]2(C(=O)O)CC[C@]3(C)[C@H](CC[C@@H]4[C@@]5(C)CC[C@H](O)C(C)(C)[C@@H]5CC[C@]43C)[C@@H]12 | CDK7 with cyclin H | enzyme activity | inhibitor | ADP detection | 10 µM | inhibition | 35.2% |
| Cc1cnc(NC2CCOCC2)nc1-n1cnc(C(=O)NC(CN)c2cc(F)cc(Cl)c2)c1 (centres unmarked) | CDK7 | enzyme activity | inhibitor | radiometric | 1 µM | remaining activity | 16% |
| CCS(=O)(=O)c1cc2cc(C[C@@](O)(CC(C)(C)c3ccc(F)cc3C(N)=O)C(F)(F)F)[nH]c2cn1 | CDK7 | cell-free assay |  | competition with immobilised ligand | 1 µM | remaining binding | 99% |
| Nc1ncnc2occ(-c3ccc(NC(=O)Nc4cc(C(F)(F)F)ccc4F)cc3)c12 | CDK7 | cell-free assay | inhibitor |  | 20 µM | remaining signal | 0.9% |
| CC(C)(C)c1nc2c(s1)c1nc(N)ncc1c1ccc(NS(=O)(=O)c3c(F)cccc3F)c(F)c12 | CDK7 with cyclin H | enzyme activity | inhibitor | radiometric | 1 µM | remaining activity | 123% |
| COC(=O)C1=CO[C@@H](C)[C@H]2CN3CCc4c([nH]c5ccccc45)[C@@H]3C[C@H]12 | CDK7 with cyclin H | enzyme activity | inhibitor | ADP detection | 10 µM | inhibition | -41.8% |
| CS(=O)(=O)N1CCCC(NC(=O)[C@H](CCC2CCCCC2)NC(=O)c2ccc(CNc3ncnc4c3nnn4-c3ccccc3)cc2)C1 (some centres unmarked) | CDK7 | cell-free assay |  | competition with immobilised ligand | 0.1 µM | remaining binding | 100% |
| CC[C@]12CCCN3CCc4c(n(c5ccccc45)[C@@](O)(C(=O)OC)C1)[C@@H]32 | CDK7 with cyclin H | enzyme activity | inhibitor | ADP detection | 10 µM | inhibition | -20.8% |
| Oc1ccc(-c2nc(-c3ccncc3)c(-c3ccc(F)cc3)[nH]2)cc1 | CDK7 with cyclin H | cell-free assay |  |  | 0.5 µM | remaining signal | 99.4% |
| Cc1cc(=O)c2c(O)cc(O)cc2o1 | CDK7 with cyclin H | enzyme activity | inhibitor | ADP detection | 10 µM | inhibition | 29.4% |
| CN1CCN(c2cnc3c(C4CCN(C(=O)c5ccc(OC(F)(F)F)cc5N)CC4)ncnc3c2)CC1 | CDK7 | cell-free assay |  | competition with immobilised ligand | 1 µM | remaining binding | 89% |
